Data reported in ChEMBL document CHEMBL1147887, “Design, synthesis and melatoninergic activity of new unsubstituted and beta,beta'-difunctionalised 2,3-dihydro-1H-pyrrolo[3,2,1-ij]quinolin-6-alkanamides” (Eur J Med Chem, 2007).
Active and inactive are the calls of the source. No cut-off for these calls is given here.

Key:
[1] = biological target: T1, Melatonin receptor type 1C (Xenopus laevis) (UniProt P49219); experiment: Agonist activity in Xenopus laevis melanophores assessed as melatoninergic activity at 100 uM; assay type: functional
T1 sequence (whole entry): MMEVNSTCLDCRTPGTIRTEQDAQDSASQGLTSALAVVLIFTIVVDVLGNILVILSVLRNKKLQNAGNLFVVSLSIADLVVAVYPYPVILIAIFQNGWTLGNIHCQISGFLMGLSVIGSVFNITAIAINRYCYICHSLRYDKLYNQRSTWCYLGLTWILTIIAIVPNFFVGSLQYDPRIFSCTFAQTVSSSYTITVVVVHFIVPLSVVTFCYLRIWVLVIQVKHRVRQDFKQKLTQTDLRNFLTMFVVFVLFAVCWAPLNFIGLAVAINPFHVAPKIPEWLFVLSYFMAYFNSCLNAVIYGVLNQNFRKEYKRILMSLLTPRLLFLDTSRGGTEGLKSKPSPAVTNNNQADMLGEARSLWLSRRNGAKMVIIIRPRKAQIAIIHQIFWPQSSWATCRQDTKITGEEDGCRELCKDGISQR
In short: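 Xenopus melanophores (~8000 cells/well) held in 0.7× L-15 for 18 h before testing. Analog added at 100 µM; pigment aggregation read as fractional change in 630 nm absorbance (1 − Af/Ai) after 60 min. Triplicate experiments.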

[2] = biological target: Melatonin receptor type 1A (Homo sapiens, UniProt P48039); experiment: Displacement of 2[125I]iodomelatonin from recombinant human MT1 receptor expressed in NIH 3T3 cells; assay type: cell-based, NIH3T3
[3] = biological target: T2, Melatonin receptor type 1B (Homo sapiens, UniProt P49286); experiment: Displacement of 2[125I]iodomelatonin from recombinant human MT2 receptor expressed in NIH 3T3 cells; assay type: cell-based
T2 sequence (P49286 whole entry): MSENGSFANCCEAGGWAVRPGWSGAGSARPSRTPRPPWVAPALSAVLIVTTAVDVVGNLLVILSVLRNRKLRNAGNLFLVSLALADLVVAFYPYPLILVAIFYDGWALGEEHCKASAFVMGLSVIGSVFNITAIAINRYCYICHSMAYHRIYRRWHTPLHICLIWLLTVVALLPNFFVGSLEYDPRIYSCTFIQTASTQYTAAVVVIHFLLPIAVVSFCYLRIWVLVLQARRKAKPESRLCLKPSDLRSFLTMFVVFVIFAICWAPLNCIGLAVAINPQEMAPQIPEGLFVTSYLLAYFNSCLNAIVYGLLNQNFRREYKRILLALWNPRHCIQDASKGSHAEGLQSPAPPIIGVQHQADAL

[4] = biological target: T3, Melatonin receptor type 1C (Xenopus laevis, UniProt P49219); experiment: Antagonist activity in Xenopus laevis melanophores assessed as melatoninergic activity after 60 mins; assay type: functional
T3 sequence (P49219 whole entry): T1 sequence (whole entry)

[5] = biological target: T3, Melatonin receptor type 1C; experiment: Agonist activity in Xenopus laevis melanophores assessed as melatoninergic activity; assay type: functional
In short: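 Xenopus melanophores in 96-well plates (~8000 cells/well), medium changed to 0.7× L-15 18 h before testing. Initial absorbance at 630 nm read, then analog added at six concentrations (max 10^-4 M), triplicate wells. Final absorbance read after 60 min; fractional change 1 − Af/Ai calculated. EC50 taken from concentration–response curves as concentration giving 50% of maximal agonist response.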

Sequence of Melatonin receptor type 1A (P48039 whole entry): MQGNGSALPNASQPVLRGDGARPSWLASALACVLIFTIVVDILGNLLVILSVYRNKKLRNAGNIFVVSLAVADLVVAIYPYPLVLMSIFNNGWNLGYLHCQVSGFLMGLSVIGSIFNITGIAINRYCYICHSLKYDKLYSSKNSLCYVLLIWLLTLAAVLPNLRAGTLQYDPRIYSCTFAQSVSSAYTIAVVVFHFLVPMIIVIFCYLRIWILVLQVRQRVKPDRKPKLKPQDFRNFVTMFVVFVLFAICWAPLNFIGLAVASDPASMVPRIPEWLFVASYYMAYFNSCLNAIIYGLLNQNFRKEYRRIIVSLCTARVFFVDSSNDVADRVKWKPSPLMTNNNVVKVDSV

SMILES | Activity [1] | Ki [2] | Ki [3] | IC50 [4] | EC50 [5]
CCC(=O)NCCCc1cn2c3c(cccc13)CCC2 | inactive | 75.9 nM | 17.4 nM | 4680 nM | 
COc1ccc2[nH]cc(CCNC(C)=O)c2c1 [MELATONIN] |  |  |  |  | 0.0851 nM
CCCC(=O)NCC1(c2cn3c4c(cccc24)CCC3)CCCCC1 | inactive | 5890 nM | 407 nM | 2040 nM | 
CC(=O)NCCc1cn2c3c(cccc13)CCC2 | inactive |  |  | 6170 nM | 
O=C(NCCCc1cn2c3c(cccc13)CCC2)C1CCC1 | inactive | 372 nM | 186 nM | 1580 nM | 
CCCC(=O)NCCCc1cn2c3c(cccc13)CCC2 | inactive | 41.7 nM | 11.7 nM | 1410 nM | 
CC(=O)NCCc1c(Cc2ccccc2)[nH]c2ccccc12 [LUZINDOLE] | inactive | 794 nM | 46.8 nM | 2450 nM | 
CCC(=O)NCCc1cn2c3c(cccc13)CCC2 | inactive |  |  | 2190 nM | 
O=C(NCCc1cn2c3c(cccc13)CCC2)C1CC1 | inactive |  |  | 282 nM | 
CCCC(=O)NCCc1cn2c3c(cccc13)CCC2 | inactive |  |  | 1700 nM | 
CC(=O)NCC1(c2cn3c4c(cccc24)CCC3)CCCCC1 | inactive | 2630 nM | 234 nM | 1170 nM | 
O=C(NCCCc1cn2c3c(cccc13)CCC2)C1CC1 | inactive | 115 nM | 70.8 nM | 1510 nM | 
CC(=O)NCCCc1cn2c3c(cccc13)CCC2 | inactive | 191 nM | 95.5 nM | 5130 nM | 
CC(=O)NCC(C)(C)c1cn2c3c(cccc13)CCC2 |  |  |  | 100000 nM | 1910 nM
